Data published in ChEMBL document CHEMBL1124354, “Potential antiatherosclerotic agents. 6. Hypocholesterolemic trisubstituted urea analogues” (J Med Chem, 1989).

Assays:
[1] = molecular target: T1, Sterol O-acyltransferase 1 (Rattus norvegicus) (UniProt O70536); assay: In vitro percentage inhibition against acyl coenzyme A:cholesterol acyltransferase derived from rat adrenals; parameters: concentration or dose not given beside the values; conditions: concentration not given here
T1 sequence (whole entry): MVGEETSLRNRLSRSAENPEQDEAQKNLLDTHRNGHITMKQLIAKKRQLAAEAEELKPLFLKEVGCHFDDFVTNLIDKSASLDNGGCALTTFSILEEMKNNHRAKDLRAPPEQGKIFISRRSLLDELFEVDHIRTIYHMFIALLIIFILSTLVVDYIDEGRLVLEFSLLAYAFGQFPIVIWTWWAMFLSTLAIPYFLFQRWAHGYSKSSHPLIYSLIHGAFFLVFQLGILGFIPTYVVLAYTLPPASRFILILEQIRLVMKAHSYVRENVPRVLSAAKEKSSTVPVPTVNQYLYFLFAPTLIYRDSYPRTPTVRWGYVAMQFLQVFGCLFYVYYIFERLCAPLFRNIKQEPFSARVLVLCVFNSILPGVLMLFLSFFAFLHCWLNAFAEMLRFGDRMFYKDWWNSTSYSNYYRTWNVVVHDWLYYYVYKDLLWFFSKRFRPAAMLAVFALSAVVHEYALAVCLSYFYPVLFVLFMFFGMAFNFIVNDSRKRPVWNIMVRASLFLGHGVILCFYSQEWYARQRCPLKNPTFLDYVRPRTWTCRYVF
Summary of the method: (§1)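 Rat adrenal 1000g supernatant (microsomal ACAT) in 0.2 M KH2PO4 pH 7.4 with BSA; test compound at final 5.2 µg/mL, preincubated 37 °C 10 min; [14C]oleoyl-CoA (0.4 µCi) added, 37 °C 30 min. Cholesteryl ester separated by TLC, scintillation counted; mean percent inhibition against compound-free control.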

[2] = molecular target: T1, Sterol O-acyltransferase 1 (Rattus norvegicus); assay: In vitro percentage inhibition against Acyl coenzyme A:cholesterol acyltransferase derived from rat adrenals; parameters: concentration or dose not given beside the values; conditions: concentration not given here; summary of the method: as §1
[3] = molecular target: T1, Sterol O-acyltransferase 1 (Rattus norvegicus); assay: Liver hypolipidemic activity in rats; format: functional
Summary of the method: (§2)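 Male CD-1 Sprague-Dawley rats, 140–150 g, fed 1% cholesterol/0.5% cholic acid diet with compound admixed at 0.01% (about 10 mg/kg/day) for 7 days. Serum and liver cholesterol measured by Technicon autoanalyzer methods; expressed as percent of control.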

[4] = molecular target: T1, Sterol O-acyltransferase 1 (Rattus norvegicus); assay: Serum hypolipidemic activity in rats; format: functional; summary of the method: as §2

SMILES: CCCCN(CCCC)C(=O)Nc1cccc(SC)c1
- inhibition [1]: 85%

SMILES: CCCCN(CCCC)C(=O)Nc1ccc([N+](=O)[O-])cc1
- inhibition [2]: 75%

SMILES: CCCCN(Cc1ccccc1)C(=O)Nc1cccc(C)c1C
- inhibition [1]: 86%

SMILES: CCCCc1ccc(NC(=O)N(Cc2ccccc2)Cc2ccccc2)cc1
- inhibition [2]: 91%
- LS [3]: 87%
- SS [4]: 62%

SMILES: CCCCCCCCCCCN(CCCCCCCCCCC)C(=O)Nc1ccc(C)cc1C
- inhibition [2]: 49%

SMILES: CCCCN(CCCC)C(=O)Nc1c(C)cccc1C
- inhibition [1]: 85%

SMILES: CCCCN(CCCCC1CCCCC1)C(=O)Nc1ccc(C)cc1C
- inhibition [2]: 40%

SMILES: CCC(C)N(C(=O)Nc1ccc(C)cc1C)C(C)CC (stereo not drawn)
- inhibition [2]: 78%

SMILES: O=C(O)c1ccc(NC(=O)N(Cc2ccccc2)Cc2ccccc2)cc1
- inhibition [1]: 14%

SMILES: CCCCN(Cc1ccccc1)C(=O)Nc1cc(C)cc(C)c1
- inhibition [1]: 94%
- LS [3]: 75%
- SS [4]: 93%

SMILES: COc1ccc(NC(=O)N(Cc2ccccc2)Cc2ccccc2)cc1
- inhibition [1]: 72%

SMILES: CCCCN(CCCC)C(=O)Nc1ccc(C)cc1
- inhibition [1]: 80%

SMILES: Cc1ccc(NC(=O)N(CCCCC2CCCCC2)CCCCC2CCCCC2)c(C)c1
- inhibition [2]: 86%
- LS [3]: 106%
- SS [4]: 80%

SMILES: CCCCN(CC(c1ccccc1)C1CCCCC1)C(=O)Nc1ccc(C)cc1C (stereo not drawn)
- inhibition [2]: 74%

SMILES: CCCCN(Cc1ccccc1)C(=O)Nc1ccccc1C
- inhibition [1]: 79%
- LS [3]: 137%
- SS [4]: 109%

SMILES: O=C(Nc1c(Cl)cccc1Cl)N(Cc1ccccc1)Cc1ccccc1
- inhibition [2]: 89%

SMILES: CCCCN(CCC12CC3CC(CC(C3)C1)C2)C(=O)Nc1ccc(C)cc1C
- inhibition [2]: 56%

SMILES: CCCCN(Cc1ccccc1)C(=O)Nc1cccc(Cl)c1
- inhibition [1]: 89%

SMILES: COc1ccc(OC)c(NC(=O)N(Cc2ccccc2)Cc2ccccc2)c1
- inhibition [1]: 88%

SMILES: Cc1ccc(NC(=O)N(Cc2ccccc2)Cc2ccccc2)cc1
- inhibition [1]: 87%

SMILES: CCCCN(Cc1ccccc1)C(=O)Nc1cccc(Cl)c1OC
- inhibition [1]: 85%

SMILES: C=CCN(CC=C)C(=O)Nc1ccc(C)cc1C
- inhibition [1]: 43%

SMILES: CCCCN(CCCC)C(=O)Nc1ccc(F)cc1
- inhibition [1]: 56%

SMILES: Cc1ccc(NC(=O)N(C)C)c(C)c1
- inhibition [1]: -7%

SMILES: O=C(Nc1cccc([N+](=O)[O-])c1)N(Cc1ccccc1)Cc1ccccc1
- inhibition [1]: 81%

SMILES: CCCCN(CCCC)C(=O)Nc1ccccc1C
- inhibition [1]: 62%
- LS [3]: 111%
- SS [4]: 81%

SMILES: CCCCN(CCCC)C(=O)Nc1cccc(Br)c1
- inhibition [2]: 86%

SMILES: Cc1ccc(NC(=O)N(C(C)C)C(C)C)c(C)c1
- inhibition [1]: -1%

SMILES: CCCCN(Cc1ccccc1)C(=O)Nc1cc(OC)c(OC)c(OC)c1
- inhibition [1]: 74%

SMILES: Cc1ccc(C)c(NC(=O)N(Cc2ccccc2)Cc2ccccc2)c1
- inhibition [2]: 89%

SMILES: Cc1ccc(NC(=O)NCc2ccccc2)c(C)c1
- inhibition [2]: 35%

SMILES: CCCCN(Cc1ccccc1)C(=O)Nc1cc(Cl)cc(Cl)c1
- inhibition [1]: 91%
- LS [3]: 107%
- SS [4]: 120%

SMILES: CCCCN(Cc1ccccc1)C(=O)Nc1cc(Cl)c(N)c(Cl)c1
- inhibition [2]: 61%

SMILES: CCc1cccc(CC)c1NC(=O)N(Cc1ccccc1)Cc1ccccc1
- inhibition [2]: 72%

SMILES: Cc1cccc(NC(=O)N(Cc2ccccc2)Cc2ccccc2)c1
- inhibition [1]: 89%

SMILES: O=C(Nc1ccc(Br)cc1)N(Cc1ccccc1)Cc1ccccc1
- inhibition [1]: 80%

SMILES: CCCN(CCC)C(=O)Nc1ccc(C)cc1C
- inhibition [1]: 8%

SMILES: CCCCN(CCCC)C(=O)Nc1cc(Cl)c(Cl)cc1Cl
- inhibition [1]: 62%
- LS [3]: 103%
- SS [4]: 111%

SMILES: CCN(C(=O)Nc1ccccc1C)c1ccccc1
- inhibition [2]: 9%

SMILES: CCCCN(Cc1ccccc1)C(=O)Nc1ccc(C(=O)O)cc1C
- LS [3]: 88%
- SS [4]: 76%

SMILES: O=C(Nc1ccc(Cl)cc1)N(Cc1ccccc1)Cc1ccccc1
- inhibition [1]: 78%

SMILES: O=C(Nc1cc(F)ccc1F)N(Cc1ccccc1)Cc1ccccc1
- inhibition [2]: 72%

SMILES: CCCCN(CCCC)C(=O)Nc1cccc(Cl)c1Cl
- inhibition [2]: 85%

SMILES: CN(C(=O)Nc1cc(Cl)ccc1Cl)c1ccccc1
- inhibition [2]: 48%

SMILES: CCCCN(Cc1ccccc1)C(=O)Nc1cccc(C(F)(F)F)c1
- inhibition [1]: 86%
- LS [3]: 104%
- SS [4]: 84%

SMILES: O=C(Nc1ccccc1Br)N(Cc1ccccc1)Cc1ccccc1
- inhibition [1]: 94%

SMILES: CCCCN(Cc1ccccc1)C(=O)Nc1cc(Cl)ccc1OC
- inhibition [1]: 81%

SMILES: CCCCN(Cc1ccccc1)C(=O)Nc1cc(Cl)ccc1O
- inhibition [1]: 86%

SMILES: CCCCN(CCCC)C(=O)Nc1ccccc1
- inhibition [1]: 64%
- LS [3]: 100%
- SS [4]: 121%

SMILES: CCCCN(Cc1ccccc1)C(=O)Nc1ccccc1[N+](=O)[O-]
- inhibition [2]: 37%

SMILES: CCCCN(C)C(=O)Nc1ccc(Cl)c(Cl)c1
- inhibition [1]: 64%

SMILES: O=C(Nc1cc(Cl)ccc1Cl)N(Cc1ccccc1)Cc1ccccc1
- inhibition [2]: 82%

SMILES: CCCCN(CCCC)C(=O)Nc1ccc(C(C)=O)cc1
- inhibition [2]: 55%

SMILES: O=C(Nc1ccc(Cl)c(Cl)c1)N(Cc1ccccc1)Cc1ccccc1
- inhibition [2]: 95%

SMILES: O=C(Nc1ccccc1Cl)N(Cc1ccccc1)Cc1ccccc1
- inhibition [1]: 88%

SMILES: CCCCN(CCCC)C(=O)Nc1c(C)cc(C)cc1C
- inhibition [1]: 74%

SMILES: COc1ccccc1NC(=O)N(Cc1ccccc1)Cc1ccccc1
- inhibition [2]: 91%

SMILES: CCc1cccc(C)c1NC(=O)N(Cc1ccccc1)Cc1ccccc1
- inhibition [2]: 74%

SMILES: CCCCN(Cc1ccccc1)C(=O)Nc1cc(C)ccc1C
- inhibition [1]: 93%

SMILES: CCCCN(CCCC)C(=O)Nc1ccc(C)c(C)c1
- inhibition [2]: 49%

SMILES: CCCCOc1ccc(NC(=O)N(Cc2ccccc2)Cc2ccccc2)cc1
- inhibition [1]: 90%

SMILES: CCCCC(CC)CN(CC(CC)CCCC)C(=O)Nc1ccc(C)cc1C (stereo not drawn)
- inhibition [2]: 86%

SMILES: COc1cccc(NC(=O)N(Cc2ccccc2)Cc2ccccc2)c1
- inhibition [1]: 87%

SMILES: COc1cccc(NC(=O)NCc2ccccc2)c1
- inhibition [1]: 34%
- LS [3]: 94%
- SS [4]: 110%

SMILES: CCCCN(Cc1ccccc1)C(=O)Nc1c(C)cccc1C
- inhibition [1]: 83%
- LS [3]: 91%
- SS [4]: 68%

SMILES: CC(=O)c1cccc(NC(=O)N(Cc2ccccc2)Cc2ccccc2)c1
- inhibition [1]: 81%

SMILES: CCCCN(Cc1ccccc1)C(=O)Nc1ccc(C)c(C)c1
- inhibition [1]: 87%

SMILES: Cc1ccc(Cl)cc1NC(=O)NCc1ccccc1
- inhibition [2]: 33%

SMILES: O=C(Nc1ccc(I)cc1)N(Cc1ccccc1)Cc1ccccc1
- inhibition [1]: 85%

SMILES: CCCCN(CCCC)C(=O)Nc1ccccc1Br
- inhibition [1]: 51%

SMILES: Cc1ccc(NC(=O)N(CC(C)C)CC(C)C)c(C)c1
- inhibition [1]: 80%

SMILES: Cc1cccc(C)c1NC(=O)N(Cc1ccccc1)Cc1ccccc1
- inhibition [2]: 56%

SMILES: CCCCN(CCCC)C(=O)Nc1cccc(C)c1C
- inhibition [1]: 88%

SMILES: Cc1ccccc1NC(=O)N(Cc1ccccc1)Cc1ccccc1
- inhibition [1]: 77%

SMILES: CCCCN(CCCC)C(=O)Nc1ccc(Cl)cc1C
- inhibition [1]: 88%

SMILES: Cc1ccc(NC(=O)N(C2CCCC2)C2CCCC2)c(C)c1
- inhibition [1]: 90%
- LS [3]: 113%
- SS [4]: 98%

SMILES: CCCCCCCC/C=C/CCCCCCCCN(Cc1ccc(CCCC)cc1)C(=O)Nc1ccc(C)cc1C (stereo in doubt; 160)
- inhibition [2]: 42%

SMILES: CCCCN(CCCC)C(=O)Nc1ccc(I)cc1
- inhibition [2]: 83%

SMILES: CCCCN(CC(C)(c1ccccc1)c1ccccc1)C(=O)Nc1ccc(C)cc1C
- inhibition [2]: 97%

SMILES: CCCCN(Cc1ccccc1)C(=O)Nc1ccc(Cl)c(Cl)c1
- inhibition [1]: 96%

SMILES: CCOC(=O)c1ccc(NC(=O)N(Cc2ccccc2)Cc2ccccc2)cc1
- inhibition [1]: 93%
- LS [3]: 83%
- SS [4]: 120%

SMILES: CCCCN(CCCC)C(=O)Nc1ccc([N+](=O)[O-])cc1Cl
- inhibition [2]: 87%

SMILES: CCCCN(CCCC)C(=O)Nc1cc(Cl)ccc1C
- inhibition [1]: 75%

SMILES: O=C(Nc1ccc(Br)cc1Br)N(Cc1ccccc1)c1ccccc1
- inhibition [1]: 82%

SMILES: CCCCN(CCCC)C(=O)Nc1ccc(C(C)C)cc1
- inhibition [1]: 76%

SMILES: O=C(Nc1ccc(Cl)cc1Cl)N(Cc1ccccc1)Cc1ccccc1
- inhibition [2]: 83%

SMILES: CCN(CC)C(=O)Nc1ccc(C)cc1C
- inhibition [1]: 18%

SMILES: CSc1ccc(NC(=O)N(Cc2ccccc2)Cc2ccccc2)cc1
- inhibition [2]: 67%

SMILES: CCCCCCCCCN(CCCCCCCCC)C(=O)Nc1ccc(C)cc1C
- inhibition [2]: 90%

SMILES: Cc1cccc(Cl)c1NC(=O)N(Cc1ccccc1)Cc1ccccc1
- inhibition [2]: 84%

SMILES: CCCCN(Cc1ccccc1)C(=O)Nc1cccc(C)c1
- inhibition [1]: 92%

SMILES: O=C(Nc1cccc(Cl)c1Cl)N(Cc1ccccc1)Cc1ccccc1
- inhibition [2]: 80%

SMILES: O=C(Nc1ccc(Cl)c(C(F)(F)F)c1)N(Cc1ccccc1)Cc1ccccc1
- inhibition [2]: 92%

SMILES: CCCCN(Cc1ccccc1)C(=O)Nc1c(Cl)cc(Cl)cc1Cl
- inhibition [1]: 88%
- LS [3]: 32%
- SS [4]: 48%

SMILES: CCCCN(Cc1ccccc1)C(=O)Nc1c(C)cc(C)cc1C
- inhibition [1]: 76%
- LS [3]: 37%
- SS [4]: 63%

SMILES: CCCCN(CCC(c1ccccc1)c1ccccc1)C(=O)Nc1ccc(C)cc1C
- inhibition [2]: 53%

SMILES: CCCCN(CCCC)C(=O)Nc1ccc(OC)cc1
- inhibition [1]: 59%
- LS [3]: 109%
- SS [4]: 127%

SMILES: O=C(Nc1ccc(Cl)cc1)N(Cc1ccccc1)c1ccccc1
- inhibition [1]: 68%
- LS [3]: 102%
- SS [4]: 67%
